According to ChEMBL document CHEMBL4184291, “Discovery of N-arylpyrroles as agonists of GPR120 for the treatment of type II diabetes” (Bioorg Med Chem Lett, 2018):

What was measured:
[1] = target: T1, Free fatty acid receptor 4 (Homo sapiens, UniProt Q5NUL3); experiment: Agonist activity at recombinant human GPR120 short isoform expressed in HEK293 cells assessed as intracellular calcium flux measured for 300 secs at 1 sec time interval by Fluo-4 NW based FLIPR assay; type: functional, cell-based
T1 sequence (Q5NUL3 whole entry): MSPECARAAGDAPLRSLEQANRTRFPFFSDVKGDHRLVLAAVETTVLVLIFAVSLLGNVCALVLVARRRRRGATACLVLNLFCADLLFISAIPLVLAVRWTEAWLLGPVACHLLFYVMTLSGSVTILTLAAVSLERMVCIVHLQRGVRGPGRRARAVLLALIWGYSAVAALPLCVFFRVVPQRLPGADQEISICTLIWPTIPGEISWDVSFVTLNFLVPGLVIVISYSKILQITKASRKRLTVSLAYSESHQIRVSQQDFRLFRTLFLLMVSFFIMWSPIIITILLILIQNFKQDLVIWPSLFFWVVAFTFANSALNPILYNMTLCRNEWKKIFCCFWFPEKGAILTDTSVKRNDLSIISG
Summary of the method: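 Human GPR120 calcium-flux assay in HEK-293 cells; values are averages of n > 2 runs, SEM < ±25%.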

[2] = Stability of the compound in air assessed as oxidation; type: physicochemical
Cytochrome P450 3A4 = Cytochrome P450 3A4 (Homo sapiens, UniProt P08684); experiment: Inhibition of CYP3A4 (unknown origin); type: ADME
Cytochrome P450 2D6 = Cytochrome P450 2D6 (Homo sapiens, UniProt P10635); experiment: Inhibition of CYP2D6 (unknown origin); type: ADME
Cytochrome P450 1A2 = target: T2, Cytochrome P450 1A2 (Homo sapiens, UniProt P05177); experiment: Inhibition of CYP1A2 (unknown origin); type: ADME
T2 sequence (P05177 whole entry): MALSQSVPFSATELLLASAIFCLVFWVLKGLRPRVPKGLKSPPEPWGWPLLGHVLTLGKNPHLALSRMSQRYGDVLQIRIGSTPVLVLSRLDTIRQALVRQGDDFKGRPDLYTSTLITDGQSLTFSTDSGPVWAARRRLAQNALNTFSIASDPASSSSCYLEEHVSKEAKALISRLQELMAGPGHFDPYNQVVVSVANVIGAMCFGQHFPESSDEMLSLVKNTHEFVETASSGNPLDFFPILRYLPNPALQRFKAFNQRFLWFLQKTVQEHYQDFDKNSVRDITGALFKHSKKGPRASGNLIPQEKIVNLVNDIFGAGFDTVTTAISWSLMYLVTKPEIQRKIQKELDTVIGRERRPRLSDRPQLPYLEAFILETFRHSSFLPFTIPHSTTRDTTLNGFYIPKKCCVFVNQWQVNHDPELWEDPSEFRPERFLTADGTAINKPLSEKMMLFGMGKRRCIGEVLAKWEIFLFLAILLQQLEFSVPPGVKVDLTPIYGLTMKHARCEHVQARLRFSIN

Cytochrome P450 2C9 = Cytochrome P450 2C9 (Homo sapiens, UniProt P11712); experiment: Inhibition of CYP2C9 (unknown origin); type: ADME
Cytochrome P450 2C19 = Cytochrome P450 2C19 (Homo sapiens, UniProt P33261); experiment: Inhibition of CYP2C19 (unknown origin); type: ADME
[3] = Half life in human liver microsomes; type: ADME, microsome
[4] = Half life in mouse liver microsomes; type: ADME, microsome
[5] = Half life in rat liver microsomes; type: ADME, microsome
[6] = Protein binding in human plasma; type: ADME, cell-free; conditions: read-out: PPB (converted)
[7] = Protein binding in mouse plasma; type: ADME, cell-free; conditions: read-out: PPB (converted)
[8] = Protein binding in rat plasma; type: ADME, cell-free; conditions: read-out: PPB (converted)
Mus musculus [9] = experiment: Antiobesity activity in diet-induced obesity C57Bl6/J mouse model assessed as basal glucose level in plasma at 3 mg/kg qd for 15 days measured on day 15 post 6 hrs fasting (reference value: 187 +/- 24 mg/dL); type: functional
Mus musculus [10] = experiment: Antiobesity activity in diet-induced obesity C57Bl6/J mouse model assessed as final glucose level in plasma at 3 mg/kg qd for 15 days measured on day 15 post 6 hrs fasting (reference value: 184 +/- 30 mg/dL); type: functional
Mus musculus [11] = experiment: Antiobesity activity in diet-induced obesity C57Bl6/J mouse model assessed as change in plasma glucose level at 3 mg/kg qd for 15 days measured on day 15 post 6 hrs fasting; type: functional
Mus musculus [12] = experiment: Antiobesity activity in diet-induced obesity C57Bl6/J mouse model assessed as basal insulin level in plasma at 3 mg/kg qd for 15 days measured on day 15 post 6 hrs fasting (reference value: 16959 +/- 4943 pg/ml); type: functional
Mus musculus [13] = experiment: Antiobesity activity in diet-induced obesity C57Bl6/J mouse model assessed as final insulin level in plasma at 3 mg/kg qd for 15 days measured on day 15 post 6 hrs fasting (reference value: 7304 +/- 2967 pg/ml); type: functional
Mus musculus [14] = experiment: Antiobesity activity in diet-induced obesity C57Bl6/J mouse model assessed as change in plasma insulin level at 3 mg/kg qd for 15 days measured on day 15 post 6 hrs fasting; type: functional

Sequence of Cytochrome P450 2D6 (P10635 whole entry): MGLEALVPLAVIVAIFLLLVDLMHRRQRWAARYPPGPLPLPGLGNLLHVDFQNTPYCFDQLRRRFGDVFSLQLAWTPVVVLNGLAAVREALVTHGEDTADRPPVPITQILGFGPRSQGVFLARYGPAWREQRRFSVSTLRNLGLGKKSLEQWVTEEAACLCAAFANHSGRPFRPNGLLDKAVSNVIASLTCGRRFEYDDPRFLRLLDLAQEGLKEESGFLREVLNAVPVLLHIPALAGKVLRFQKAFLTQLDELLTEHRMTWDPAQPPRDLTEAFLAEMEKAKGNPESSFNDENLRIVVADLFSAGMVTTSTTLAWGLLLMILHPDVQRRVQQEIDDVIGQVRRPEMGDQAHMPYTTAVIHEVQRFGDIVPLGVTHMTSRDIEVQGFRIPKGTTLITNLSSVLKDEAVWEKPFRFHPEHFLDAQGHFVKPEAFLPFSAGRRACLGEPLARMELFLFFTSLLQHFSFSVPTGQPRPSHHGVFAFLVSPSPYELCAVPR
Sequence of Cytochrome P450 2C19 (P33261 whole entry): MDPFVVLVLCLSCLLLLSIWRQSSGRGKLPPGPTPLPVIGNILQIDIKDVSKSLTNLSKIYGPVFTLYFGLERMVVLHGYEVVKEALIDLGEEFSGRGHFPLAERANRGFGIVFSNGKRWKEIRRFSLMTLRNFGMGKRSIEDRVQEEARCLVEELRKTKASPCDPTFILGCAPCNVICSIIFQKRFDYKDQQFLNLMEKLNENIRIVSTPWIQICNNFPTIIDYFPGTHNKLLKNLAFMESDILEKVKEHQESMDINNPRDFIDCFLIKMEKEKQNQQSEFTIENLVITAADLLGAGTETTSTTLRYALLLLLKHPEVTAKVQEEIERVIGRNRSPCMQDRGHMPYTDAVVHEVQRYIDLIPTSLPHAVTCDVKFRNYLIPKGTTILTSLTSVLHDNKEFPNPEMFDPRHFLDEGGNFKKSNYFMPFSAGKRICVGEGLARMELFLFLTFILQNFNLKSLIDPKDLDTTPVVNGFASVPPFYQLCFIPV
Sequence of Cytochrome P450 3A4 (P08684 whole entry): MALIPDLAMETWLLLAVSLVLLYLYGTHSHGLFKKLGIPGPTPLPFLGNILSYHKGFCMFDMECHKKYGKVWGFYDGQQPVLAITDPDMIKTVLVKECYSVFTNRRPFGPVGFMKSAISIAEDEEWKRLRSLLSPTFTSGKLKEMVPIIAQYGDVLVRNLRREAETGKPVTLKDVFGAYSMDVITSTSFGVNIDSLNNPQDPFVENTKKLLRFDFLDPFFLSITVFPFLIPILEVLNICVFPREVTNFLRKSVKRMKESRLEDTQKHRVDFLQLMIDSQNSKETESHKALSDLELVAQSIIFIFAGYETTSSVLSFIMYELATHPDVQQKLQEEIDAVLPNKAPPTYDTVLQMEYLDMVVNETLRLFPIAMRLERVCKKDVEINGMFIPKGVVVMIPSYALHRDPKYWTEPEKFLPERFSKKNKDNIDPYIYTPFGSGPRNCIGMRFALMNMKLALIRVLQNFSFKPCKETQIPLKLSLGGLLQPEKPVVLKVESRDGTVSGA
Sequence of Cytochrome P450 2C9 (P11712 whole entry): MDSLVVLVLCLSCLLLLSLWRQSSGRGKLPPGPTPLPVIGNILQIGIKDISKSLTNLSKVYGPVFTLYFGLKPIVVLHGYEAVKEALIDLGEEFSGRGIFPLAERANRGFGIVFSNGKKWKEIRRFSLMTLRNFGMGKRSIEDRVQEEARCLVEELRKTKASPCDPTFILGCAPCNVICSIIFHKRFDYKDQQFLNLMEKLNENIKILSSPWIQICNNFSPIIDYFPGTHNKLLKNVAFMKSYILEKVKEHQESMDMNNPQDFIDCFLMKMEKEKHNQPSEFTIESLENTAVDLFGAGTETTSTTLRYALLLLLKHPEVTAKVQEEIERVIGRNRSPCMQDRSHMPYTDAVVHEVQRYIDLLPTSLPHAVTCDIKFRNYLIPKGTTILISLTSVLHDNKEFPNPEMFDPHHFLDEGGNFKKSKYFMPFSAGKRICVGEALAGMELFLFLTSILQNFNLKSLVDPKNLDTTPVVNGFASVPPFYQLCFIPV

COc1ccc(-n2ccc(C(F)(F)F)c2COc2c(F)cc(CCC(=O)O)cc2F)cc1
EC50 [1]: 184 nM

Cc1c(CCC(=O)O)ccc(OCc2cccn2-c2ccc(Br)cc2)c1C
Stability [2]: Unstable

Cc1ccc(-n2ccc(C(F)(F)F)c2COc2c(F)cc(CCC(=O)O)cc2F)cc1
INH (Cytochrome P450 3A4): > 10 µM
INH (Cytochrome P450 2D6): > 10 µM
INH (Cytochrome P450 1A2): > 10 µM
INH (Cytochrome P450 2C9): 4.2 µM
INH (Cytochrome P450 2C19): > 10 µM
half-life [3]: 7 min
half-life [4]: 85 min
half-life [5]: < 4 min
fraction unbound [6]: 0.0008
fraction unbound [7]: 0.0041
fraction unbound [8]: 0.0015

COC(=O)CCc1cc(F)c(OCc2c(C(F)(F)F)ccn2-c2ccc(Cl)cc2)c(F)c1
EC50 [1]: > 5000 nM

Cc1c(CCC(=O)O)ccc(OCc2c(C(F)(F)F)ccn2-c2ccc(Cl)cc2)c1C
Stability [2]: Stable

CCc1ccc(-n2ccc(C(F)(F)F)c2COc2ccc(CCC(=O)O)c(F)c2F)cc1
INH (Cytochrome P450 3A4): > 10 µM
INH (Cytochrome P450 2D6): > 10 µM
INH (Cytochrome P450 1A2): > 10 µM
INH (Cytochrome P450 2C9): 7 µM
INH (Cytochrome P450 2C19): 9 µM
half-life [3]: 15 min
half-life [4]: 7 min
half-life [5]: < 4 min
fraction unbound [6]: 0.0002
fraction unbound [7]: 0.0014
fraction unbound [8]: 0.0008

O=C(O)CCc1cc(F)c(OCc2c(C(F)(F)F)ccn2-c2ccccc2)c(F)c1
EC50 [1]: 100 to 101 nM

O=C(O)CCc1ccc(OCc2c(C(F)(F)F)ccn2-c2ccc(Cl)cc2)c(F)c1F
Stability [2]: Stable

CN(CCOc1ccc(CC2SC(=O)NC2=O)cc1)c1ccccn1 (centres undefined) [ROSIGLITAZONE]
Activity (Mus musculus [9]): 188 mg/dL
Activity (Mus musculus [10]): 148 mg/dL
Activity (Mus musculus [11]): -36.6 mg/dL
Activity (Mus musculus [12]): 15956 pg/mL
Activity (Mus musculus [13]): 1348 pg/mL
Activity (Mus musculus [14]): -5970 pg/mL
